Experimental data as given in PubChem BioAssay.
Records with an inconclusive call do not appear.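 The calls were made as follows, unless noted: active = inhibition over a set limit, the all-compound mean plus 3 SD, in both replicate runs; inconclusive = over that limit in just one replicate run; inactive = at or under that limit in both runs.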

Experiments:
[1] = S. cerevisiae growth inhibition in permissive medium (OD615), pilot counter-assay for S. cerevisiae lifespan shortening project, permissive growth control (AID 705;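 active = growth inhibition above 25% in both replicates, a cutoff set 3 SD above the mean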); details: OD615, 24 h, at 10 µM, stronger effect = higher value
Method in brief: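 System: engineered DeaD yeast; Medium: permissive raffinose/galactose medium; Compound dosing: 10 µM single dose, 0.25% DMSO; Incubation: 4 h cell pre-growth, 24 h exposure at 30 °C; Technique: OD at 615 nm; Evaluation: growth inhibition from lowered OD615 after 24 h.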

[2] = S. cerevisiae growth inhibition in restrictive medium, OD615, pilot screen, restrictive growth control, yeast lifespan reduction project (AID 706;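 active = growth inhibition above a set limit, 3 SD over mean compound inhibition, in both replicates, cut at about 43% in these data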;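 also: modified DeaD lifespan yeast strain shifted to restrictive glucose medium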); details: OD615, 48 h, at 10 µM, stronger effect = higher value
Method in brief: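 Material: modified S. cerevisiae; buffer or medium: CSMM-D glucose medium; doses: one concentration, 10 µM final, 0.25% DMSO; incubation: 48 h compound exposure at 30 °C; detection: optical density at 615 nm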

[3] = doxorubicin toxicity protection in MRP-1 cells – H69AR cells, CellTiter-Glo, duplicate, MRP-1 activator project, pilot screen (AID 807;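 active = viability increase at or above a cutoff of the median across tested compounds plus 3 SD, cut at about 8.5% in these data, passing the limit was not always enough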;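 also: compound pretreatment 18-22 h then 72 h combined with doxorubicin; 0% = doxorubicin alone and 100% = vehicle without doxorubicin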); details: H69AR viability with doxorubicin, CellTiter-Glo luminescence; at 10 µM; stronger effect = higher value
[4] = viability of HCT116 without oncogenic beta-catenin – human colon tumor cells, pilot screen (AID 823;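 active = cell viability at or below a set limit in both duplicate runs, the limit being the all-compound median minus 4 SD, cut at about 23% in these data, passing the limit was not always enough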;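 also: 0% = wells killed by 20 µM Hyamine and 100% = untreated DMSO cell wells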); details: HCT116 beta-catenin knockout viability, CellTiter-Glo, 60 h; at 10 µM; stronger effect = lower value
[5] = viability of PTEN-null HCT116 cells – cell-based, HCT116 clonal line, CellTiter-Glo, pilot screen (AID 824;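 active = viability at or below 27.92% in each of two runs, the all-compound median minus 4 SD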;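 also: 0% = 20 µM Hyamine control and 100% = vehicle cell control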); details: HCT116 PTEN-deleted viability, 60 h, at 10 µM, stronger effect = lower value
[6] = RAM pathway blockade in budding yeast – dse1pr::URA3 reporter, 5-FOA selection, pilot screen (AID 869);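 also: 0% = DMSO wells with no growth and 100% = 10 µM 1-NA-PP1 with full growth; RAM network block rescues cells from 5-FOA so hits raise OD615 growth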; details: S. cerevisiae dse1pr::URA3 5-FOA growth, OD615, 2 d; at 10 µM; stronger effect = higher value; strain carries analog-sensitive mutant Cbk1 kinase
[7] = RAM signaling pathway blockade in yeast – S. cerevisiae, Pdr1DBD-CYC8 efflux-inhibited sensitized strain, primary screen (AID 1298;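 active = RAM network inhibition above 8.4% in each of two replicates, 3 SD over the compound average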;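 also: 0% = DMSO untreated cells without growth and 100% = 10 µM 1-NA-PP1 full growth; higher means more yeast growth rescued from 5-FOA killing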); details: S. cerevisiae cbk1-as DSE1-URA3 strain, 5-FOA growth OD615, 2 d; at 50 µM; stronger effect = higher value

CCOC(=O)Cc1csc(NC(=O)COc2ccc(N(C)S(=O)(=O)c3cccs3)cc2)n1
inactive: growth inhibition [1] -7.54% | growth inhibition [2] -11.7% | viability increase [3] -1.76% | viability [4] 71% | viability [5] 80.3% | inhibition [6] 0.12% | RAM network inhibition [7] 1.7%

Cc1nnc(NC(=O)CSc2nnc(CNC(=O)c3ccccc3)n2-c2ccccc2)s1
inactive: growth inhibition [1] -5% | growth inhibition [2] -0.57% | viability increase [3] 0% | viability [4] 96.1% | viability [5] 96.5% | inhibition [6] 3% | RAM network inhibition [7] 3.59%

CCc1ccc2nc(NC3=NCN(CCOC)CN3)nc(C)c2c1
inactive: growth inhibition [1] -2.2% | growth inhibition [2] -4.05% | viability increase [3] -2.81% | viability [4] 63% | viability [5] 66.9% | inhibition [6] 1.18% | RAM network inhibition [7] -1.8%

Cc1cc(C)nc(-n2nc(C)cc2NC(=O)CN2CCC(C)CC2)n1
inactive: growth inhibition [1] -0.83% | growth inhibition [2] 21.6% | viability increase [3] -5.27% | viability [4] 75.3% | viability [5] 85.5% | inhibition [6] 1.01% | RAM network inhibition [7] 2.91%

Cc1nnc(Nc2ccc3c(c2)OCO3)c2ccccc12
inactive: growth inhibition [1] -10.6% | growth inhibition [2] -15.2% | viability increase [3] -3.25% | viability [4] 92% | viability [5] 91.7% | inhibition [6] 0.365% | RAM network inhibition [7] 4.96%

O=C(NCCCN1CCOCC1)c1ccc(CS(=O)(=O)c2ccc(Br)cc2)o1
inactive: growth inhibition [1] -9.31% | growth inhibition [2] -11% | viability increase [3] -0.56% | viability [4] 99.8% | viability [5] 96.2% | inhibition [6] 2.23% | RAM network inhibition [7] 3.6%

CCOC(=O)N1CCC(NC(=O)CS(=O)(=O)Cc2nc(-c3ccc(C)cc3)oc2C)CC1
inactive: growth inhibition [1] -20.3% | growth inhibition [2] -37.1% | viability increase [3] 0.42% | viability [4] 75.3% | viability [5] 81.3% | inhibition [6] 0.44% | RAM network inhibition [7] 0.36%

O=S(=O)(NCCc1cn2ccccc2n1)c1ccc2c(c1)OCCO2
inactive: growth inhibition [1] -2.27% | growth inhibition [2] -2.71% | viability increase [3] -2.56% | viability [4] 105% | viability [5] 97% | inhibition [6] 1.62% | RAM network inhibition [7] 2.25%

O=C(NCc1ccco1)C1CCN(c2nc3ccccc3n2Cc2ccc(F)cc2)CC1
inactive: growth inhibition [1] -6.36% | growth inhibition [2] -0.175% | viability increase [3] -5.61% | viability [4] 78.1% | viability [5] 73.9% | inhibition [6] 0.41% | RAM network inhibition [7] 7.12%

CN(C)c1ccc(C2C3C(=O)NC(=O)C3ON2c2ccc(Cl)cc2)cc1 (configuration not stated)
inactive: growth inhibition [1] -0.19% | growth inhibition [2] 2.37% | viability increase [3] -0.83% | viability [4] 102% | viability [5] 98.6% | inhibition [6] 0.735% | RAM network inhibition [7] 4.07%

COc1ccccc1Cc1nc(-c2ccc(Br)o2)no1
inactive: growth inhibition [1] -0.335% | growth inhibition [2] 6.17% | viability increase [3] -3.52% | viability [4] 97.4% | viability [5] 85.8% | inhibition [6] 2.08% | RAM network inhibition [7] 5.63%

CC1CCc2nn(CC(=O)NC3CCCC3)cc2C1 (configuration not stated)
inactive: growth inhibition [1] 0.6% | growth inhibition [2] 10.9% | viability increase [3] -1.14% | viability [4] 105% | viability [5] 92.9% | inhibition [6] 0.925% | RAM network inhibition [7] 0.63%

COc1ccc(NC(=O)C(CC(=O)O)Cc2ccccc2)cc1 (configuration not stated)
inactive: growth inhibition [1] -17% | growth inhibition [2] -9.36% | viability increase [3] -0.09% | viability [4] 102% | viability [5] 97.9% | inhibition [6] 1.62% | RAM network inhibition [7] 5.61%

O=C(O)Cn1ncc2c1-c1ccoc1CC2
inactive: growth inhibition [1] -0.31% | growth inhibition [2] 2.4% | viability increase [3] -0.14% | viability [4] 106% | viability [5] 96.6% | inhibition [6] 2.17% | RAM network inhibition [7] 0.47%

CCOC(=O)c1cccc(NC(=O)C2CCCN2S(=O)(=O)c2cccc3cccnc23)c1 (configuration not stated)
inactive: growth inhibition [1] -9.1% | growth inhibition [2] -2.39% | viability increase [3] -3.02% | viability [4] 92% | viability [5] 89.8% | inhibition [6] 1.41% | RAM network inhibition [7] -1.53%

CC(CC1C(C#N)=C(N)OC2=C1C(=O)CCC2)c1ccccc1 (configuration not stated)
inactive: growth inhibition [1] -23.1% | growth inhibition [2] -13.3% | viability increase [3] -1.89% | viability [4] 98.6% | viability [5] 99.3% | inhibition [6] 0.91% | RAM network inhibition [7] 5.88%

Cc1ccccc1-n1c(Cn2c(=O)sc3ccccc32)nnc1SCC(=O)NCC1CCCO1 (configuration not stated)
inactive: growth inhibition [1] -3.68% | growth inhibition [2] -12.2% | viability increase [3] 0% | viability [4] 100% | viability [5] 97.9% | inhibition [6] 0.82% | RAM network inhibition [7] 3.19%

O=C(CCNS(=O)(=O)c1cccc2nsnc12)NCCC1=CCCCC1
inactive: growth inhibition [1] -8.97% | growth inhibition [2] -9.04% | viability increase [3] -2.88% | viability [4] 90.6% | viability [5] 94.8% | inhibition [6] 2.49% | RAM network inhibition [7] 6.94%

Cc1nn(-c2ccccc2)c2c1C(c1ccncc1)C(C#N)=C(N)O2 (configuration not stated)
inactive: growth inhibition [1] -12.9% | growth inhibition [2] -0.78% | viability increase [3] -0.07% | viability [4] 92.8% | viability [5] 89.6% | inhibition [6] 0.975% | RAM network inhibition [7] 4.36%

CCN(CC)C(=O)CSc1ccccc1N
inactive: growth inhibition [1] -16.2% | growth inhibition [2] -9.23% | viability increase [3] -1.98% | viability [4] 89.5% | viability [5] 94.4% | inhibition [6] 0.885% | RAM network inhibition [7] 5.73%

O=C(NCc1ccco1)c1ccc(S(=O)(=O)c2cccc(S(=O)(=O)N3CCOCC3)c2)cc1
inactive: growth inhibition [1] 19% | growth inhibition [2] 2.85% | viability increase [3] -4.28% | viability [4] 92.4% | viability [5] 87.1% | inhibition [6] 1.19% | RAM network inhibition [7] 3.8%

Cn1nnnc1SCc1ccc(F)cc1
inactive: growth inhibition [1] -3.69% | growth inhibition [2] -4.48% | viability increase [3] -0.09% | viability [4] 98.1% | viability [5] 108% | inhibition [6] 1.25% | RAM network inhibition [7] 2.61%

CN(C)CCCCCNCCCNC(=O)/C=N\O
inactive: growth inhibition [1] -2.17% | growth inhibition [2] 3.62% | viability increase [3] 0.12% | viability [4] 98.3% | viability [5] 103% | inhibition [6] 3.2% | RAM network inhibition [7] 1.4%

C=CCOC(=O)CCP(=O)(CCC(=O)OCC=C)c1ccccc1
inactive: growth inhibition [1] 5.05% | growth inhibition [2] 1.05% | viability increase [3] -1.13% | viability [4] 96.5% | viability [5] 98.8% | inhibition [6] -0.22% | RAM network inhibition [7] -1.29%

Cc1nn(Cc2c(Cl)cccc2Cl)c(C)c1NC(=O)c1cc(C(C)C)on1
inactive: growth inhibition [1] -10.6% | growth inhibition [2] 0.6% | viability increase [3] -1.33% | viability [4] 74.2% | viability [5] 62.9% | inhibition [6] 2.81% | RAM network inhibition [7] 2.56%

O=c1nc2scc(-c3ccccc3)n2c2ccccc12
inactive: growth inhibition [1] -14.7% | growth inhibition [2] -0.83% | viability increase [3] -2.24% | viability [4] 94.1% | viability [5] 97.1% | inhibition [6] 4.32% | RAM network inhibition [7] 7.95%

CCOC(=O)CN1c2ccccc2NC(=O)CC1C (configuration not stated)
inactive: growth inhibition [1] -5.11% | growth inhibition [2] -4.52% | viability increase [3] -4.06% | viability [4] 101% | viability [5] 98.9% | inhibition [6] 0.895% | RAM network inhibition [7] -0.43%

Cc1cc(C)n2nc(SCC(=O)Nc3ccc(F)cc3)nc2n1
inactive: growth inhibition [1] -11.7% | growth inhibition [2] -10.9% | viability increase [3] -1.21% | viability [4] 111% | viability [5] 98.5% | inhibition [6] 2.25% | RAM network inhibition [7] -0.94%

O=C(c1cc(-c2cccc(O)c2)on1)N1CCOCC1
inactive: growth inhibition [1] 1.27% | growth inhibition [2] 7.52% | viability increase [3] 0.64% | viability [4] 107% | viability [5] 98.4% | inhibition [6] 2.15% | RAM network inhibition [7] 2.22%

CCOc1ccccc1NC(=O)C1Cc2ccccc2CN1S(C)(=O)=O (configuration not stated)
inactive: growth inhibition [1] -8.32% | growth inhibition [2] -7.46% | viability increase [3] -5.66% | viability [4] 82.9% | viability [5] 80.6% | inhibition [6] 0.37% | RAM network inhibition [7] 3%

CCOc1ccccc1C1CC(c2ccc(Cl)cc2)Nc2nc(N)nn21 (configuration not stated)
inactive: growth inhibition [1] 0.515% | growth inhibition [2] 23% | viability increase [3] 1.4% | viability [4] 66.3% | viability [5] 77.6% | inhibition [6] -0.11% | RAM network inhibition [7] 1.24%

COc1ccc(C2CC(c3ccc(Cl)c(Cl)c3)Nc3nc(N)nn32)cc1 (configuration not stated)
inactive: growth inhibition [1] -6.79% | growth inhibition [2] 12.7% | viability increase [3] -2.3% | viability [4] 75.4% | viability [5] 76.4% | inhibition [6] 2.52% | RAM network inhibition [7] 5.52%

COc1ccc(C(=O)N2CCC(C(=O)Nc3ccc(OC)c(OC)c3)CC2)cc1
inactive: growth inhibition [1] -6.75% | growth inhibition [2] -8.78% | viability increase [3] -0.38% | viability [4] 89.7% | viability [5] 89% | inhibition [6] 1.28% | RAM network inhibition [7] 2.4%

Brc1ccc(-c2nnc3sc(CNCc4ccc5c(c4)OCO5)cn23)cc1
inactive: growth inhibition [1] 5.46% | growth inhibition [2] 20.8% | viability increase [3] -0.67% | viability [4] 99.6% | viability [5] 99.8% | inhibition [6] 1.17% | RAM network inhibition [7] 1.64%

COc1ccc(C(=O)NCCn2ccc3ccccc32)cc1OC
inactive: growth inhibition [1] -9.53% | growth inhibition [2] -16.1% | viability increase [3] -3.48% | viability [4] 99.7% | viability [5] 81.9% | inhibition [6] 1.91% | RAM network inhibition [7] 2.68%

COc1cccc(NC(=O)c2cccnc2)c1
inactive: growth inhibition [1] -5.19% | growth inhibition [2] 7.85% | viability increase [3] 1.59% | viability [4] 100% | viability [5] 87.2% | inhibition [6] 0.55% | RAM network inhibition [7] 3.7%
